Reference: ChEMBL document CHEMBL4346669, “Novel nannocystin A analogues as anticancer therapeutics: Synthesis, biological evaluations and structure-activity relationship studies” (Eur J Med Chem, 2019)
Activity calls are given as the source filed them. No cut-off for these calls is given here.

What was measured:
A549 [1] = experiment: Induction of apoptosis in human A549 cells assessed as early apoptotic cells at 60 nM after 24 hrs by Annexin-V FITC/propidium iodide staining based flow cytometric analysis; assay type: functional
In short: (§1)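 Time-course: A549 (2×10^5 cells/well, grown overnight) exposed to 60 nM for 6, 12 or 24 h; untreated control. Cells trypsinized, washed in cold PBS, stained 15 min with Annexin V-FITC in binding buffer, then PI, and read by flow cytometry; duplicate experiments.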

A549 [2] = experiment: Cell cycle arrest in human A549 cells assessed as accumulation at G1 phase at 30 nM after 24 hrs by propidium iodide/RNase A staining-based flow cytometric analysis (reference value: 57.41%); assay type: functional
A549 [3] = experiment: Induction of apoptosis in human A549 cells assessed as early apoptotic cells at 60 nM after 6 hrs by Annexin-V FITC/propidium iodide staining based flow cytometric analysis; assay type: functional; in short: as §1
A549 [4] = experiment: Cell cycle arrest in human A549 cells assessed as accumulation at S phase at 60 nM after 24 hrs by propidium iodide/RNase A staining-based flow cytometric analysis (reference value: 12.57%); assay type: functional
A549 [5] = experiment: Induction of apoptosis in human A549 cells assessed as increase in caspase3 expression by Western blot analysis; assay type: functional, cell-based
In short: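 A549 treated 30, 60 and 90 nM for 24 h; lysates normalized by BCA, 30 μg protein denatured in SDS buffer at 100 °C 8 min, SDS-PAGE, PVDF transfer, blocked in 5% milk/TBS-0.05% Tween 2 h, primary antibodies overnight at 4 °C, HRP anti-rabbit IgG 2 h, ECL detection; β-actin loading control.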

A549 [6] = experiment: Induction of apoptosis in human A549 cells after 12 hrs by Annexin-V FITC/propidium iodide staining based flow cytometric analysis; assay type: functional, cell-based
A549 [7] = experiment: Induction of apoptosis in human A549 cells assessed as early apoptotic cells at 30 nM after 12 hrs by Annexin-V FITC/propidium iodide staining based flow cytometric analysis (reference value: 0.32%); assay type: functional
A549 [8] = experiment: Induction of apoptosis in human A549 cells assessed as necrotic cells at 60 nM after 24 hrs by Annexin-V FITC/propidium iodide staining based flow cytometric analysis; assay type: functional; in short: as §1
A549 [9] = experiment: Cell cycle arrest in human A549 cells assessed as accumulation at S phase at 90 nM after 24 hrs by propidium iodide/RNase A staining-based flow cytometric analysis (reference value: 12.57%); assay type: functional
A549 [10] = experiment: Induction of apoptosis in human A549 cells assessed as late apoptotic cells at 30 nM after 12 hrs by Annexin-V FITC/propidium iodide staining based flow cytometric analysis (reference value: 1.22%); assay type: functional
A549 [11] = experiment: Induction of apoptosis in human A549 cells assessed as late apoptotic cells at 60 nM after 12 hrs by Annexin-V FITC/propidium iodide staining based flow cytometric analysis (reference value: 1.22%); assay type: functional
A549 [12] = experiment: Cell cycle arrest in human A549 cells assessed as accumulation at G2 phase at 90 nM after 24 hrs by propidium iodide/RNase A staining-based flow cytometric analysis (reference value: 30.02%); assay type: functional
A549 [13] = experiment: Induction of apoptosis in human A549 cells assessed as viable cells at 60 nM after 6 hrs by Annexin-V FITC/propidium iodide staining based flow cytometric analysis; assay type: functional; details: A549, 6 h, read-out: Activity; in short: as §1
SH-SY5Y = experiment: Antiproliferative activity against human SH-SY5Y cells assessed as reduction in cell viability measured after 72 hrs by MTT assay; assay type: functional, cell-based
In short: (§2)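 Cells seeded at 5×10^3 per well and cultured overnight, then exposed for 72 h at 37 °C to six concentrations from 10 µM down to 0.0001 µM (from 10 mM DMSO stock diluted in medium; vehicle 1% DMSO in PBS). MTT at 0.5 mg/mL was added for 4 h, formazan dissolved in DMSO, and A570 read. IC50 given as mean ± SD of three independent experiments.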

MCF7 = experiment: Antiproliferative activity against human MCF7 cells assessed as reduction in cell viability measured after 72 hrs by MTT assay; assay type: functional, cell-based; details: MCF7, 72 h; in short: as §2
A549 [14] = experiment: Cell cycle arrest in human A549 cells assessed as accumulation at S phase at 30 nM after 24 hrs by propidium iodide/RNase A staining-based flow cytometric analysis (reference value: 12.57%); assay type: functional
MDA-MB-231 = experiment: Antiproliferative activity against human MDA-MB-231 cells assessed as reduction in cell viability measured after 72 hrs by MTT assay; assay type: functional, cell-based; details: MDA-MB-231, 72 h; in short: as §2
A549 [15] = experiment: Induction of apoptosis in human A549 cells assessed as necrotic cells at 60 nM after 6 hrs by Annexin-V FITC/propidium iodide staining based flow cytometric analysis; assay type: functional; in short: as §1
A549 [16] = experiment: Induction of apoptosis in human A549 cells assessed as necrotic cells at 90 nM after 12 hrs by Annexin-V FITC/propidium iodide staining based flow cytometric analysis (reference value: 1.28%); assay type: functional
A549 [17] = experiment: Induction of apoptosis in human A549 cells assessed as late apoptotic cells at 90 nM after 12 hrs by Annexin-V FITC/propidium iodide staining based flow cytometric analysis (reference value: 1.22%); assay type: functional
A549 [18] = experiment: Cell cycle arrest in human A549 cells assessed as accumulation at G1 phase at 60 nM after 24 hrs by propidium iodide/RNase A staining-based flow cytometric analysis (reference value: 57.41%); assay type: functional
A549 [19] = experiment: Induction of apoptosis in human A549 cells assessed as viable cells at 30 nM after 12 hrs by Annexin-V FITC/propidium iodide staining based flow cytometric analysis (reference value: 97.18%); assay type: functional; details: A549, 12 h, read-out: Activity
A549 [20] = experiment: Cell cycle arrest in human A549 cells assessed as accumulation at G2 phase after 24 hrs by propidium iodide/RNase A staining-based flow cytometric analysis; assay type: functional
A549 [21] = experiment: Induction of apoptosis in human A549 cells assessed as nuclear fragmentation at 90 nM after 24 hrs by […] staining-based confocal laser scanning microscopic analysis; assay type: functional, cell-based
In short: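 A549 exposed to 30, 60 and 90 nM for 24 h, stained with Hoechst 33342, imaged by confocal laser scanning microscopy; strongly blue-fluorescent nuclei scored as apoptotic.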

A549 [22] = experiment: Induction of apoptosis in human A549 cells assessed as early apoptotic cells at 90 nM after 12 hrs by Annexin-V FITC/propidium iodide staining based flow cytometric analysis (reference value: 0.32%); assay type: functional
A-375 = experiment: Antiproliferative activity against human A375 cells assessed as reduction in cell viability measured after 72 hrs by MTT assay; assay type: functional, cell-based; details: A-375, 72 h; in short: as §2
A549 [23] = experiment: Cell cycle arrest in human A549 cells assessed as accumulation at G2 phase at 60 nM after 24 hrs by propidium iodide/RNase A staining-based flow cytometric analysis (reference value: 30.02%); assay type: functional
A549 [24] = experiment: Induction of apoptosis in human A549 cells assessed as late apoptotic cells at 60 nM after 24 hrs by Annexin-V FITC/propidium iodide staining based flow cytometric analysis; assay type: functional; in short: as §1
A549 [25] = experiment: Induction of apoptosis in human A549 cells assessed as early apoptotic cells at 60 nM after 12 hrs by Annexin-V FITC/propidium iodide staining based flow cytometric analysis (reference value: 0.32%); assay type: functional
A549 [26] = experiment: Induction of apoptosis in human A549 cells assessed as viable cells at 90 nM after 12 hrs by Annexin-V FITC/propidium iodide staining based flow cytometric analysis (reference value: 97.18%); assay type: functional; details: A549, 12 h, read-out: Activity

COc1cc(C[C@H]2NC(=O)[C@H](C(C)C)N(C)C(=O)/C(C)=C/C[C@@H](OC)/C(C)=C/C=C/[C@@H](C)[C@@H](c3ccccc3)OC(=O)[C@H](C(C)C)NC2=O)ccc1O
Activity (A549 [1]): 3.48% | Activity (A549 [2]): 49.14% | Activity (A549 [3]): 0.34% | Activity (A549 [4]): 14.75% | Activity (A549 [5]): Dose-dependent effect | Activity (A549 [6]): Dose-dependent effect | Activity (A549 [7]): 1.21% | Activity (A549 [8]): 13.07% | Activity (A549 [9]): 4.46% | Activity (A549 [10]): 13.6% | Activity (A549 [11]): 20.03% | Activity (A549 [12]): 57.73% | viability at 0.06 µM (A549 [13]): 92.3% | IC50 (SH-SY5Y): 9.6 nM | IC50 (MCF7): 15 nM | Activity (A549 [14]): 13.21% | IC50 (MDA-MB-231): 12.5 nM | Activity (A549 [15]): 2.3% | Activity (A549 [16]): 12.85% | Activity (A549 [17]): 28.22% | Activity (A549 [18]): 44.44% | viability at 0.03 µM (A549 [19]): 75.3% | Activity (A549 [20]): Dose-dependent effect | Activity (A549 [21]): Active | Activity (A549 [22]): 3.55% | IC50 (A-375): 4.3 nM | Activity (A549 [23]): 40.8% | Activity (A549 [24]): 29.03% | Activity (A549 [25]): 3.55% | viability at 0.09 µM (A549 [26]): 55.4%
